# In ChEMBL document CHEMBL1914423, “New imidazo[2,1-b]thiazole derivatives: synthesis, in vitro anticancer evaluation, and in silico studies” (Eur J Med Chem, 2011):
# What was measured:
# M14 = experiment: Antiproliferative activity against human M14 cells after 48 hrs by MTT assay; assay type: functional, cell-based; settings: M14, 48 h
# K562 = experiment: Anticancer activity against human K562 cells after 48 hrs by SRB assay; assay type: functional; settings: K562, 48 h; for CC50: read-out: LC50 (the source's name)
# Method in brief: (§1)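 NCI five-dose screen. Cells in RPMI 1640 with 5% FBS and 2 mM L-glutamine, seeded at 5000–40,000 cells/well according to doubling time, then pre-incubated 24 h at 37 °C in 5% CO2. Drugs dissolved in DMSO, five concentrations by 10-fold or 1/2-log dilution. Cells fixed with TCA, SRB-stained, A515 read. IC50 solved from [(Ti−Tz)/(C−Tz)]×100 = 50.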
# MOLT-4 = experiment: Anticancer activity against human MOLT4 cells after 48 hrs by SRB assay; assay type: functional; settings: MOLT-4, 48 h; for CC50: read-out: LC50 (the source's name)
# RPMI-8226 = experiment: Anticancer activity against human RPMI8226 cells after 48 hrs by SRB assay; assay type: functional; settings: RPMI-8226, 48 h
# SR = experiment: Anticancer activity against human SR cells after 48 hrs by SRB assay; assay type: functional; settings: for CC50: read-out: LC50 (the source's name)
# Method in brief: (§2)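 NCI-60 five-dose mode: cells in RPMI 1640 with 5% FBS and 2 mM glutamine, plated at 5000–40,000 cells/well, and preincubated 24 h, with time-zero plates TCA-fixed. Drug given at five concentrations (10-fold or ½-log serial dilutions). Cold TCA fixation 60 min at 4 °C, SRB stain, Tris solubilization, A515. IC50 taken where [(Ti−Tz)/(C−Tz)]×100 = 50.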
# A549 = experiment: Anticancer activity against human A549 cells after 48 hrs by SRB assay; assay type: functional; settings: A549, 48 h; method in brief: as §1
# EKVX = experiment: Anticancer activity against human EKVX cells after 48 hrs by SRB assay; assay type: functional; method in brief: as §1
# NCI-H226 = experiment: Anticancer activity against human NCI-H226 cells after 48 hrs by SRB assay; assay type: functional; settings: NCI-H226, 48 h
# NCI-H23 = experiment: Anticancer activity against human NCI-H23 cells after 48 hrs by SRB assay; assay type: functional; settings: NCI-H23, 48 h
# HCC 2998 = experiment: Anticancer activity against human HCC2998 cells after 48 hrs by SRB assay; assay type: functional; settings: HCC 2998, 48 h; for CC50: read-out: LC50 (the source's name); method in brief: as §1
# SW-620 = experiment: Anticancer activity against human SW620 cells after 48 hrs by SRB assay; assay type: functional; settings: SW-620, 48 h; for CC50: read-out: LC50 (the source's name); method in brief: as §2
# SF-268 = experiment: Anticancer activity against human SF268 cells after 48 hrs by SRB assay; assay type: functional; settings: SF-268, 48 h; for CC50: read-out: LC50 (the source's name)
# SF-539 = experiment: Anticancer activity against human SF539 cells after 48 hrs by SRB assay; assay type: functional; settings: SF-539, 48 h; for CC50: read-out: LC50 (the source's name)
# SNB-19 = experiment: Anticancer activity against human SNB19 cells after 48 hrs by SRB assay; assay type: functional; settings: SNB-19, 48 h; for CC50: read-out: LC50 (the source's name)
# SNB-75 = experiment: Anticancer activity against human SNB75 cells after 48 hrs by SRB assay; assay type: functional; settings: SNB-75, 48 h; for CC50: read-out: LC50 (the source's name)
# LOX IMVI = experiment: Anticancer activity against human LOXIMVI cells after 48 hrs by SRB assay; assay type: functional; settings: for CC50: read-out: LC50 (the source's name); method in brief: as §1
# SK-MEL-5 = experiment: Anticancer activity against human SK-MEL-5 cells after 48 hrs by SRB assay; assay type: functional; settings: SK-MEL-5, 48 h; for CC50: read-out: LC50 (the source's name)
# UACC-257 = experiment: Anticancer activity against human UACC257 cells after 48 hrs by SRB assay; assay type: functional; settings: UACC-257, 48 h; for CC50: read-out: LC50 (the source's name); method in brief: as §2
# IGROV-1 = experiment: Anticancer activity against human IGROV1 cells after 48 hrs by SRB assay; assay type: functional; settings: IGROV-1, 48 h; for CC50: read-out: LC50 (the source's name); method in brief: as §1
# OVCAR-4 = experiment: Anticancer activity against human OVCAR4 cells after 48 hrs by SRB assay; assay type: functional; settings: OVCAR-4, 48 h
# OVCAR-5 = experiment: Anticancer activity against human OVCAR5 cells after 48 hrs by SRB assay; assay type: functional; settings: OVCAR-5, 48 h
# OVCAR-8 = experiment: Anticancer activity against human OVCAR8 cells after 48 hrs by SRB assay; assay type: functional; settings: OVCAR-8, 48 h
# A498 = experiment: Anticancer activity against human A498 cells after 48 hrs by SRB assay; assay type: functional; settings: A498, 48 h; for CC50: read-out: LC50 (the source's name); method in brief: as §1
# RXF 393 = experiment: Anticancer activity against human RXF393 cells after 48 hrs by SRB assay; assay type: functional; settings: RXF 393, 48 h; for CC50: read-out: LC50 (the source's name)
# TK-10 = experiment: Anticancer activity against human TK10 cells after 48 hrs by SRB assay; assay type: functional; settings: TK-10, 48 h; for CC50: read-out: LC50 (the source's name); method in brief: as §2
# UO-31 = experiment: Anticancer activity against human UO31 cells after 48 hrs by SRB assay; assay type: functional; settings: UO-31, 48 h; for CC50: read-out: LC50 (the source's name); method in brief: as §2
# PC-3 = experiment: Anticancer activity against human PC3 cells after 48 hrs by SRB assay; assay type: functional; settings: PC-3, 48 h; for CC50: read-out: LC50 (the source's name)
# DU-145 = experiment: Anticancer activity against human DU145 cells after 48 hrs by SRB assay; assay type: functional; settings: DU-145, 48 h; for CC50: read-out: LC50 (the source's name); method in brief: as §1
# MCF7 = experiment: Anticancer activity against human MCF7 cells after 48 hrs by SRB assay; assay type: functional; settings: MCF7, 48 h; for CC50: read-out: LC50 (the source's name); method in brief: as §1
# MDA-MB-468 = experiment: Anticancer activity against human MDA-MB-468 cells after 48 hrs by SRB assay; assay type: functional; settings: MDA-MB-468, 48 h; for CC50: read-out: LC50 (the source's name)
# [1] = read-out: LC50 (the source's name)
compound,measurement,setting,value
O=C(NCCNc1nccc(-c2c(-c3cccc(O)c3)nc3sccn23)n1)c1ccccc1,IC50,M14,0.434 µM
same,GI50,K562,9.11 µM
same,TGI,K562,> 100 µM
same,CC50,K562,> 100 µM
same,GI50,MOLT-4,13.5 µM
same,TGI,MOLT-4,74.2 µM
same,CC50,MOLT-4,> 100 µM
same,GI50,RPMI-8226,6.97 µM
same,TGI,RPMI-8226,25.3 µM
same,GI50,SR,5.68 µM
same,TGI,SR,50 µM
same,CC50,SR,> 100 µM
same,GI50,A549,9.21 µM
same,TGI,A549,46.5 µM
same,GI50,EKVX,25 µM
same,TGI,EKVX,> 100 µM
same,GI50,NCI-H226,7.95 µM
same,TGI,NCI-H226,45.3 µM
same,GI50,NCI-H23,10 µM
same,TGI,NCI-H23,30.7 µM
same,GI50,HCC 2998,13.8 µM
same,TGI,HCC 2998,31.2 µM
same,CC50,HCC 2998,70.3 µM
same,GI50,SW-620,18 µM
same,TGI,SW-620,79.4 µM
same,CC50,SW-620,> 100 µM
same,GI50,SF-268,15.5 µM
same,TGI,SF-268,87 µM
same,CC50,SF-268,> 100 µM
same,GI50,SF-539,11.3 µM
same,TGI,SF-539,36.8 µM
same,CC50,SF-539,> 100 µM
same,GI50,SNB-19,29.4 µM
same,TGI,SNB-19,> 100 µM
same,CC50,SNB-19,> 100 µM
same,GI50,SNB-75,3.27 µM
same,TGI,SNB-75,28.1 µM
same,CC50,SNB-75,> 100 µM
same,GI50,LOX IMVI,3.22 µM
same,TGI,LOX IMVI,17.8 µM
same,CC50,LOX IMVI,80.2 µM
same,GI50,SK-MEL-5,4.15 µM
same,TGI,SK-MEL-5,17.5 µM
same,CC50,SK-MEL-5,43.4 µM
same,GI50,UACC-257,0.489 µM
same,TGI,UACC-257,18.5 µM
same,CC50,UACC-257,> 100 µM
same,GI50,IGROV-1,3.61 µM
same,TGI,IGROV-1,50.8 µM
same,CC50,IGROV-1,> 100 µM
same,GI50,OVCAR-4,13.9 µM
same,TGI,OVCAR-4,84.6 µM
same,CC50,OVCAR-4; [1],> 100 µM
same,GI50,OVCAR-5,18.3 µM
same,TGI,OVCAR-5,61.8 µM
same,CC50,OVCAR-5; [1],> 100 µM
same,GI50,OVCAR-8,11.1 µM
same,TGI,OVCAR-8,78.8 µM
same,CC50,OVCAR-8; [1],> 100 µM
same,GI50,A498,3.68 µM
same,TGI,A498,19.3 µM
same,CC50,A498,58 µM
same,GI50,RXF 393,4.14 µM
same,TGI,RXF 393,22.2 µM
same,CC50,RXF 393,98.1 µM
same,GI50,TK-10,11.7 µM
same,TGI,TK-10,37.1 µM
same,CC50,TK-10,> 100 µM
same,GI50,UO-31,12.2 µM
same,TGI,UO-31,88.7 µM
same,CC50,UO-31,> 100 µM
same,GI50,PC-3,11.9 µM
same,TGI,PC-3,65.7 µM
same,CC50,PC-3,> 100 µM
same,GI50,DU-145,19.7 µM
same,TGI,DU-145,68.7 µM
same,CC50,DU-145,> 100 µM
same,GI50,MCF7,3.24 µM
same,TGI,MCF7,14.9 µM
same,CC50,MCF7,46.5 µM
same,GI50,MDA-MB-468,3.6 µM
same,TGI,MDA-MB-468,28.7 µM
same,CC50,MDA-MB-468,> 100 µM
O=C(NCCNc1nccc(-c2c(-c3cccc(O)c3)nc3sccn23)n1)c1ccccc1O,IC50,M14,0.335 µM
same,GI50,K562,6.06 µM
same,TGI,K562,> 100 µM
same,CC50,K562,> 100 µM
same,GI50,MOLT-4,2.97 µM
same,TGI,MOLT-4,21.7 µM
same,CC50,MOLT-4,> 100 µM
same,GI50,RPMI-8226,3.55 µM
same,LC50,RPMI-8226,> 100 µM
same,TGI,RPMI-8226,> 100 µM
same,GI50,SR,5.94 µM
same,TGI,SR,> 100 µM
same,CC50,SR,> 100 µM
same,GI50,A549,11 µM
same,LC50 (concentration giving 50% net tumour cell kill),A549,> 100 µM
same,TGI,A549,49 µM
same,GI50,EKVX,7.81 µM
same,LC50,EKVX,> 100 µM
same,TGI,EKVX,39.1 µM
same,GI50,NCI-H226,4.61 µM
same,LC50 (concentration killing 50% of tumour cells),NCI-H226,> 100 µM
same,TGI,NCI-H226,29.6 µM
same,GI50,NCI-H23,11.5 µM
same,LC50 (50% lethal concentration),NCI-H23,> 100 µM
same,TGI,NCI-H23,67.7 µM
same,GI50,HCC 2998,3.55 µM
same,TGI,HCC 2998,16.5 µM
same,CC50,HCC 2998,> 100 µM
same,GI50,SW-620,5.43 µM
same,TGI,SW-620,49.5 µM
same,CC50,SW-620,> 100 µM
same,GI50,SF-268,3.59 µM
same,TGI,SF-268,24.9 µM
same,CC50,SF-268,> 100 µM
same,GI50,SF-539,11.9 µM
same,TGI,SF-539,> 100 µM
same,CC50,SF-539,> 100 µM
same,GI50,SNB-19,5.02 µM
same,TGI,SNB-19,> 100 µM
same,CC50,SNB-19,> 100 µM
same,GI50,SNB-75,2.65 µM
same,TGI,SNB-75,20.5 µM
same,CC50,SNB-75,> 100 µM
same,GI50,LOX IMVI,0.335 µM
same,TGI,LOX IMVI,16.4 µM
same,CC50,LOX IMVI,75.1 µM
same,GI50,SK-MEL-5,4.57 µM
same,TGI,SK-MEL-5,53.3 µM
same,CC50,SK-MEL-5,> 100 µM
same,GI50,UACC-257,6.41 µM
same,TGI,UACC-257,73.6 µM
same,CC50,UACC-257,> 100 µM
same,GI50,IGROV-1,17.4 µM
same,TGI,IGROV-1,92.9 µM
same,CC50,IGROV-1,> 100 µM
same,GI50,A498,14.5 µM
same,TGI,A498,33.7 µM
same,CC50,A498,78.1 µM
same,GI50,RXF 393,3.19 µM
same,TGI,RXF 393,21.2 µM
same,CC50,RXF 393,> 100 µM
same,GI50,TK-10,11.6 µM
same,TGI,TK-10,52.2 µM
same,CC50,TK-10,> 100 µM
same,GI50,UO-31,5.68 µM
same,TGI,UO-31,19.7 µM
same,CC50,UO-31,72.8 µM
same,GI50,PC-3,5.15 µM
same,TGI,PC-3,77.6 µM
same,CC50,PC-3,> 100 µM
same,GI50,DU-145,5.22 µM
same,TGI,DU-145,43.3 µM
same,CC50,DU-145,> 100 µM
same,GI50,MCF7,4.03 µM
same,TGI,MCF7,22.2 µM
same,CC50,MCF7,> 100 µM
same,GI50,MDA-MB-468,2.3 µM
same,TGI,MDA-MB-468,18.2 µM
same,CC50,MDA-MB-468,> 100 µM
